# Columns and labels:
# [1] = Cytotoxicity against MDCK cells incubated for 48 hrs by CPE method; assay type: cell-based, Canis lupus familiaris; details: dog, read-out: TC50
# Summary of the method: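 MDCK cells seeded at 2.5 × 10^4 per well and grown 24 h, then exposed to various compound concentrations for 48 h at 37 °C in 5% CO2. Toxicity scored by CPE observation. TC50 calculated by Reed and Muench; values are averages of three independent assays.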
# Influenza A virus [2] = assay: Antiviral activity against Influenza A virus (A/Guangdong-Luohu/219/2006(H1N1)) infected in MDCK cells assessed as inhibition of virus-induced cytopathic effect; assay type: functional, organism-based
# Summary of the method: (§1)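 Confluent MDCK monolayers infected with 100 TCID50 of virus; 2 h adsorption at 37 °C, PBS wash, then maintenance medium at 37 °C with or without serial compound concentrations. CPE scored once virus control wells reached grade 4. IC50 calculated by Reed and Muench; values are averages of three independent assays.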
# [3] = Selectivity index, ratio of TC50 for MDCK cells to IC50 for Influenza A virus (A/Guangdong-Luohu/219/2006(H1N1)); assay type: toxicity, cell-based; details: dog, read-out: Selectivity Index
# Summary of the method: (§2)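 SI is TC50 divided by IC50. TC50 comes from uninfected MDCK cells after 48 h of compound exposure, scored by CPE. IC50 comes from MDCK cells infected with 100 TCID50 and scored for CPE when virus controls reached grade 4. Both values calculated by Reed and Muench.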
# Influenza B virus = assay: Antiviral activity against Influenza B virus (strain B/Jifang/13/97) infected in MDCK cells assessed as inhibition of virus-induced cytopathic effect; assay type: functional, organism-based
# [4] = Selectivity index, ratio of TC50 for MDCK cells to IC50 for Influenza B virus (strain B/Jifang/13/97); assay type: toxicity, cell-based; details: dog, read-out: Selectivity Index
# Influenza A virus [5] = assay: Antiviral activity against Influenza A virus (A/Tianjin-Jinnan/15/2009(H1N1)) infected in MDCK cells assessed as inhibition of virus-induced cytopathic effect; assay type: functional, organism-based; summary of the method: as §1
# [6] = Selectivity index, ratio of TC50 for MDCK cells to IC50 for Influenza A virus (A/Tianjin-Jinnan/15/2009(H1N1)); assay type: toxicity, cell-based; details: dog, read-out: Selectivity Index; summary of the method: as §2
Structure (SMILES),CC50 at 48 h [1],IC50 (Influenza A virus [2]),selectivity ratio [3],IC50 (Influenza B virus),selectivity ratio [4],IC50 (Influenza A virus [5]),selectivity ratio [6]
CCC(=O)Oc1cc(C(=O)Nc2ccccc2)ccc1OC,518 µM,173 µM,3,,,,
CCC(=O)Nc1cc(C(=O)Nc2ccc([N+](=O)[O-])cc2)ccc1OC,307 µM,26.3 µM,11.7,64.8 µM,4.7,> 21.6 µM,
CCC(=O)Nc1cc(C(=O)Nc2ccc(Br)cc2)ccc1OC,90.4 µM,> 17.6 µM,,,,,
CCC(=O)Nc1cc(C(=O)Nc2ccccn2)ccc1OC,> 669 µM,223 µM,> 3,,,,
CCOC(=O)C1=C[C@@H](OC(CC)CC)[C@H](NC(C)=O)[C@@H](N)C1 [OSELTAMIVIR],3070 µM,2 µM,1540,,,> 2440 µM,
CCC(=O)Nc1cc(C(=O)NC2CCCCC2)ccc1OC,510 µM,73 µM,6.9,,,,
NC(=O)c1ncn([C@@H]2O[C@H](CO)[C@@H](O)[C@H]2O)n1 [RIBAVIRIN],4770 µM,8.8 µM,542,45.5 µM,104,35.3 µM,135
COc1ccc(C(=O)Nc2ccccc2)cc1NC(=O)c1ccccc1,192 µM,12.5 µM,15.4,21.4 µM,9,9.2 µM,20.9
CCC(=O)Nc1cc(NC(=O)c2ccccc2)ccc1OC,387 µM,74.5 µM,5.2,,,,
COc1ccc(C(=O)Nc2ccccc2)cc1,> 880 µM,> 293 µM,,,,,
COc1ccc(C(=O)Nc2ccccc2)cc1NC(=O)C(C)F (centres undefined),> 632 µM,211 µM,> 3,,,,
COc1ccc(C(=O)N(C)c2ccccc2)cc1NC(=O)C(C)C,492 µM,117 µM,4.2,,,,
CCC(=O)Nc1cc(C(=O)Nc2cccc(SC)c2)ccc1OC,324 µM,> 63 µM,,,,,
COc1cc(NC(=O)C(C)F)cc(C(=O)Nc2ccccc2)c1 (centres undefined),491 µM,211 µM,2.3,,,,
COc1ccc(C(=O)Nc2ccccc2)cc1NC(=O)C1CCCC1,459 µM,37.9 µM,12.1,> 65.7 µM,,> 65.7 µM,
CCC(=O)Nc1cc(C(=O)Oc2ccccc2)ccc1OC,464 µM,223 µM,2.1,,,,
CCC(=O)Nc1cc(C(=O)Nc2ccccc2)ccc1Cl,530 µM,153 µM,3.5,,,,
CCC(=O)Nc1cc(C(=O)Nc2cccc(Cl)c2)ccc1OC,602 µM,> 66.9 µM,,,,,
COc1c(NC(=O)C(C)F)cccc1C(=O)Nc1ccccc1 (centres undefined),> 632 µM,> 211 µM,,,,,
COc1ccc(C(=O)Nc2ccccc2)cc1NC(=O)C(C)Cl (centres undefined),200 µM,17.3 µM,11.6,> 22.3 µM,,> 22.3 µM,
COc1ccc(NC(=O)C(C)F)cc1C(=O)Nc1ccccc1 (centres undefined),272 µM,> 70.2 µM,,,,,
CCC(=O)Nc1cc(C(=O)N(C)c2ccccc2)ccc1OC,444 µM,101 µM,4.4,,,,
CCC(=O)Nc1cc(C(=O)NC2CCC2)ccc1OC,> 724 µM,59 µM,> 12.3,> 241 µM,,> 241 µM,
CCC(=O)Nc1cc(C(=O)Nc2ccccc2)ccc1OC,> 670 µM,43 µM,> 15.6,> 224 µM,,> 224 µM,
CC(F)C(=O)Nc1cccc(C(=O)Nc2ccccc2)c1 (centres undefined),578 µM,144 µM,4,,,,
CCC(=O)Nc1cc(S(=O)(=O)Nc2ccccc2)ccc1OC,> 599 µM,48.4 µM,> 12.4,> 66.7 µM,,> 66.7 µM,
CCC(=O)Nc1cc(C(=O)Nc2ccc(C)cc2)ccc1OC,162 µM,23.7 µM,6.8,> 23.7 µM,,> 23.7 µM,
COc1ccc(C(=O)Nc2ccccc2)cc1NC(C)=O,> 704 µM,113 µM,> 6.2,,,,
CCC(=O)Nc1cc(C(=O)Nc2nccs2)ccc1OC,> 655 µM,35 µM,> 18.7,126 µM,> 5.2,93.8 µM,6.9

# From ChEMBL document CHEMBL2062433, “Synthesis and antiviral activity of substituted bisaryl amide compounds as novel influenza virus inhibitors” (Eur J Med Chem, 2012)
